Measured values from ChEMBL document CHEMBL2046385, “Palau'amine and related oroidin alkaloids dibromophakellin and dibromophakellstatin inhibit the human 20S proteasome” (J Nat Prod, 2012).
pIC50: −log10 of the molar value. The source made the active and inactive calls. No cut-off for these calls is given here. Peptide text beside a SMILES is read from it. * marks the point of attachment. Cbz = O=C(OCc1ccccc1)*

Tests used:
[1] = Inhibition of chymotryptic-like of purified human 20S proteasome using Suc-LLVY-AMC as substrate after 30 mins by fluorescence assay
Outline: (§1)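 Purified human 20S core at 1 nM in 50 mM Tris-HCl pH 7.5 with 0.03% SDS, 37 °C. Fluorogenic substrate was used at its Km. Released AMC was read at ex 380/em 460 nm every minute for 30 min. The maximal (linear) rate was used to derive IC50. Each value is the mean of three or more independent experiments.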

[2] = Inhibition of caspase-like of purified human 20S proteasome using Z-LLE-AMC as substrate after 30 mins by fluorescence assay; outline: as §1
[3] = Inhibition of tryptic-like of purified human 20S proteasome using Boc-LRR-AMC as substrate after 30 mins by fluorescence assay; outline: as §1
[4] = Inhibition of chymotryptic-like of purified human 20S immunoproteasome
[5] = species on record: Homo sapiens; assay: Reversible inhibition of chymotryptic-like of purified human 20S proteasome assessed as Suc-LLVY-AMC substrate at 1 uM measured after drug washout
Outline: (§2)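 Washout assay. Human 20S proteasome (1 nM) was exposed to vehicle or inhibitor (1 or 10 μM), then assayed for CT-L activity with Suc-LLVY-AMC as in the main assay. The mixture was washed through a 10K centrifugal filter with 500 volumes of reaction buffer. Retentate CT-L activity was compared with the prewash activity.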

[6] = species on record: Homo sapiens; assay: Reversible inhibition of purified human 20S proteasome at pH >7.5
Outline: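 Compound preincubated in assay buffer (50 mM Tris-HCl, 0.03% SDS) at pH 7.5 or 8.0 for varying times before enzyme addition. Residual inhibition of 1 nM purified human 20S proteasome then read by fluorogenic AMC release at 37 °C over 30 min.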

[7] = species on record: Homo sapiens; assay: Irreversible inhibition of chymotryptic-like of purified human 20S proteasome assessed as Suc-LLVY-AMC substrate at 0.5 to 1 uM
Outline: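 Suc-LLVY-AMC 50 μM (Km). AMC fluorescence λex 380/λem 440. Vmax taken from linear portions and plotted against [E]. An irreversible inhibitor intersects the horizontal axis rather than passing through the origin.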

[8] = species on record: Homo sapiens; assay: Irreversible inhibition of chymotryptic-like of purified human 20S proteasome assessed as Suc-LLVY-AMC substrate at 10 to 50 uM measured after drug washout
[9] = test system: HeLa; assay: Inhibition of 20S proteasome in TNFalpha-stimulated human HeLa cells assessed as accumulation of ubiquitinylated cellular proteins at 1 uM after 2 hrs using DAPI staining by fluorescence confocal microscopic analysis; assay type: cell-based
Outline: (§3)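 HeLa cells grown on glass coverslips in MEM with 10% FBS and penicillin/streptomycin. Treated 2 h with 1.0 μM compound or 0.1% DMSO vehicle, TNFα 20 ng/mL stimulation for 2 h. Fixed in 4% paraformaldehyde, permeabilized with 0.5% Triton, blocked in 5% BSA/0.05% Tween-20. […] anti-ubiquitin (P4D1) 1:250 overnight at 4 °C, then Alexa546 secondary; DAPI nuclear stain. DIC and confocal imaging, with quantification of ubiquitin fluorescence intensity.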

[10] = test system: HeLa; assay: Inhibition of 20S proteasome in TNFalpha-stimulated human HeLa cells assessed as accumulation of ubiquitinylated cellular proteins at 1 uM after 2 hrs using DAPI staining by DIC image analysis; assay type: cell-based; outline: as §3
[11] = test system: HeLa; assay: Inhibition of 26S proteasome-mediated IkappaBalpha proteasomal degradation in TNFalpha-stimulated human HeLa cells at 1 uM treated 30 mins before TNFalpha challenge measured after 30 mins using DAPI staining by confocal microscopy analysis; assay type: cell-based
Outline: (§4)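 HeLa cells on coverslips in MEM with 10% FBS were pretreated 30 min with 1 μM compound or 0.1% DMSO vehicle, then given 20 ng/mL TNFα for 30 min or left unstimulated. Fixed in paraformaldehyde, permeabilized with Triton, blocked in BSA/Tween. Mouse anti-IκBα (L35A5) 1:250 overnight at 4 °C, then Alexa-labelled secondary; DAPI counterstain. Confocal imaging with quantified IκBα fluorescence intensity; p-value versus vehicle/TNFα.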

[12] = test system: HeLa; assay: Inhibition of 26S proteasome-mediated IkappaBalpha proteasomal degradation in human HeLa cells at 1 uM after 30 mins using DAPI staining by confocal microscopy analysis; assay type: cell-based; outline: as §4
[13] = species on record: Homo sapiens; assay: Irreversible inhibition of chymotryptic-like of purified human 20S proteasome assessed as Suc-LLVY-AMC substrate at 1 uM measured after drug washout; outline: as §2

Structure (SMILES) | pIC50 [1] | pIC50 [2] | pIC50 [3] | pIC50 [4] | other results
CC(C)C[C@@H](C=O)NC(=O)[C@H](CC(C)C)NC(=O)[C@H](CC(C)C)NC(=O)OCc1ccccc1 (Cbz-Leu-Leu-Leu-aldehyde) |  |  |  |  | inhibition [5]: Active
NC[C@@H]1[C@H]2CN3C(=O)c4cccn4[C@@H]4NC(N)=N[C@@]43[C@@H]2[C@]2(N=C(N)N[C@H]2O)[C@H]1Cl [listing 1 of 2 here] |  |  |  |  | inhibition [6]: Active; inhibition [7]: Active; inhibition [8]: Active; inhibition [9]: Active; inhibition [10]: Active; inhibition [11]: Active; inhibition [12]: Active
NC[C@@H]1[C@H]2CN3C(=O)c4cccn4[C@@H]4NC(N)=N[C@@]43[C@@H]2[C@]2(N=C(N)N[C@H]2O)[C@H]1Cl (racemic) | 5.26 | 5.52 | < 4.00 | 5.40 | 
CC[C@H](C)[C@H](NC(=O)[C@H]([C@@H](C)CC)N(C)C(C)=O)C(=O)N[C@H](C(=O)N[C@@H](CC(C)C)C(=O)[C@@]1(C)CO1)[C@@H](C)O |  |  |  |  | inhibition [13]: Active
NC[C@@H]1[C@H]2CN3C(=O)c4cccn4[C@@H]4NC(N)=N[C@@]43[C@@H]2[C@]2(N=C(N)N[C@H]2O)[C@H]1Cl [listing 2 of 2 here] | 5.60 | 5.80 |  | 5.64 | 

Second part, led by results:

pIC50 [1] | pIC50 [2] | pIC50 [3] | pIC50 [4] | Structure (SMILES) | other results
< 4.00 | < 4.00 | < 4.00 | < 4.00 | O=c1c2cc(Br)c(Br)n2cc2n1CCC2 | 
4.92 | 4.79 | < 4.00 | 5.21 | O=C1N[C@H]2n3c(cc(Br)c3Br)C(=O)N3CCC[C@]23N1 (racemic) [DIBROMOPHAKELLSTATIN] | 
4.60 | 4.57 | < 4.00 | 4.73 | NC1=N[C@]23CCCN2C(=O)c2cc(Br)c(Br)n2[C@@H]3N1 (racemic) [DIBROMOPHAKELLIN] | 
